Activity calls are given as the source filed them. No cut-off for these calls is given here.
Assays:
CYP2D6 = CYP2D6 (Homo sapiens, UniProt P10635); assay: Drug metabolism in human liver microsomes assessed as CYP2D6-medited compound metabolism at 1 uM after 15 to 30 mins by LC-MS/MS analysis; format: ADME; settings: read-out: Drug metabolism
Procedure, shortened: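 Human liver microsomes (1 mg/mL) with 1 µM test substance and 3 mM NADPH (final) in 50 mM potassium phosphate, pH 7.4, at 37 °C; stopped after 15–30 min with 3 volumes methanol. Metabolic rate taken from slope, with and without 4 µM quinidine (final). The quinidine-resistant fraction was assigned to other enzymes; CYP2D6 contribution = total minus that fraction.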

[1] = biological target: T1, Sodium-dependent serotonin transporter (Homo sapiens, UniProt P31645); assay: Displacement of [3H]-citalopram from human SERT expressed in HEK293 cell membranes after 60 mins by liquid scintillation counting
Procedure, shortened: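 Membranes from cells expressing human serotonin transporter; [3H]citalopram radioligand. Ki from IC50 via Cheng–Prusoff (radioligand concentration and Kd). Ki values are means of two or three independent experiments.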

[2] = biological target: T1, Sodium-dependent serotonin transporter; assay: Inhibition of human SERT expressed in CHO cells assessed as reduction in [3H]5-HT uptake preincubated for 10 mins followed by [3H]5-HT addition measured after 20 mins by liquid scintillation counting; format: cell-based
Procedure, shortened: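 CHO cells stably expressing human serotonin transporter; compound or DMSO in reaction buffer pre-incubated with cells at 37 °C for 10 min, then [3H]5-HT plus compound added and incubated 37 °C for 20 min. Cells rinsed twice, lysed, radioactivity counted. IC50 values are means of at least three independent experiments.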

Rattus norvegicus = assay: Increase in serotonin levels in Crlj:WI rat frontal cortex assessed as at 10 mg/kg, po administered as single dose at 3 hrs post perfusion by microdialysis relative to baseline control; format: functional, organism-based
Procedure, shortened: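 Frontal cortex microdialysis in rats. Dialysate (10 µL per 5-min collection, at 20-min intervals) was injected automatically into HPLC for 5-HT. Oral dosing followed at least 3 h of perfusion, once baseline was stable, and sampling continued 3 h after dosing.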

CYP2D6, sequence (P10635 whole entry): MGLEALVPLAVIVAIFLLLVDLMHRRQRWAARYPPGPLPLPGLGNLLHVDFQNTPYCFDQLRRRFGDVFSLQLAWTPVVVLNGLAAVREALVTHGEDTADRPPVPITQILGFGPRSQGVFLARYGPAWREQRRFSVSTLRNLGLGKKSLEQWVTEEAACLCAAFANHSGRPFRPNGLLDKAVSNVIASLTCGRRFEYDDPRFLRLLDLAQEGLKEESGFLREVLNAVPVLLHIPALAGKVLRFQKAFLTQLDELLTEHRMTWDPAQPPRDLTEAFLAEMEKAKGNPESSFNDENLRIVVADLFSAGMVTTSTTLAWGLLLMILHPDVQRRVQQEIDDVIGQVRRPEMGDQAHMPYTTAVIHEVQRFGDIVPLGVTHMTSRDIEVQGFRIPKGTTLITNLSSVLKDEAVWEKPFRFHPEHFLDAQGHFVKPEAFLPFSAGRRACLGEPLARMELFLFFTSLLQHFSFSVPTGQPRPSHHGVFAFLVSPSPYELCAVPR
T1 sequence (P31645 whole entry): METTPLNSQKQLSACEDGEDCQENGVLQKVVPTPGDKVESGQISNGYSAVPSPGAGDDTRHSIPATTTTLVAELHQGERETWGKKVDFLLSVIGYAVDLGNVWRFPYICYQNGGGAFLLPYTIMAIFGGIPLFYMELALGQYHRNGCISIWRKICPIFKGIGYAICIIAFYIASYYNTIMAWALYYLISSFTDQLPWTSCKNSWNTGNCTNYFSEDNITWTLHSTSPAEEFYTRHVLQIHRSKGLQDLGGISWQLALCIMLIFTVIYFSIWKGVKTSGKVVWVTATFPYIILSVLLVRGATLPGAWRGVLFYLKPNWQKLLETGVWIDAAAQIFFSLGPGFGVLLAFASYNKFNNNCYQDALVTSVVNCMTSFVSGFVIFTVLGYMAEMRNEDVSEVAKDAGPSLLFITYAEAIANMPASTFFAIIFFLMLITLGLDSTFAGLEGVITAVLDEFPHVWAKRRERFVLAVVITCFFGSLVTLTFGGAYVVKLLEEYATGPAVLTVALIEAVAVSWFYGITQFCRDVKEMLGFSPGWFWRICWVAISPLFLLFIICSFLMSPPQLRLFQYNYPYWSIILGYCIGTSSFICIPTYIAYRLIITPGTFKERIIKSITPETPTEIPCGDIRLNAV

| Compound | metabolised at 1 µM (CYP2D6) [%] | Ki [1] [nM] | IC50 [2] [nM] | Activity (Rattus norvegicus) |
| --- | --- | --- | --- | --- |
| COCCOc1cc(CC2CCN(CCc3ccc4c(c3)CCCO4)CC2)ccc1Br | 0 | 1.74 | – | – |
| COCCOc1cccc(CC2CCN(CCc3ccc4c(c3)C(=O)CCO4)CC2)c1 | – | 202 | – | – |
| COCCOc1ccc(Br)c(CC2CCN(CCc3cc4c(cc3Cl)OCCO4)CC2)c1 | 86 | – | – | – |
| COCCOc1cc(CC2CCN(CCc3ccc4c(c3)OCCC4=O)CC2)ccc1Br | 3.6 | 1.41 | – | – |
| COCCOc1cc(CC2CCN(CCc3ccc4c(c3)S(=O)(=O)CCO4)CC2)ccc1Br | 55.8 | 2.59 | – | – |
| COCCOc1cc(CC2CCN(CCc3ccc4c(c3)C(=O)CCC4)CC2)ccc1Br | 11.8 | 0.67 | – | – |
| COCCOc1cc(CC2CCN(CCc3ccc4c(c3)C(=O)CCCO4)CC2)ccc1Br | 4.2 | 1.17 | – | – |
| COCCOc1cc(CC2CCN(CCc3ccc4c(c3)C(=O)CCO4)CC2)ccc1F | – | 111 | – | – |
| COCCOc1cc(CC2CCN(CCc3ccc4c(c3)OCCC4)CC2)ccc1Br | 6.8 | 5.4 | – | – |
| COCCOc1cc(CC2CCN(CCc3ccc4c(c3)OCCO4)CC2)ccc1Br | 55.6 | 2.39 | – | – |
| COCCOc1cc(CC2CCN(CCc3ccc4c(c3)C(=O)CCO4)CC2)ccc1C | 48.5 | 5.25 | 45.3 | – |
| COCCOc1cc(Br)cc(CC2CCN(CCc3ccc4c(c3)OCCO4)CC2)c1 | 49.4 | 18.5 | – | – |
| COCCOc1cc(CC2CCN(CCc3ccc4c(c3)C(O)CCO4)CC2)ccc1Br (stereo not given) | 36.4 | 8.44 | – | – |
| COCCOc1cc(CC2CCN(CCc3ccc4c(c3)C(=O)CCO4)CC2)ccc1C(C)C | – | 246 | – | – |
| COCCOc1cc(CC2CCN(CCc3ccc4c(c3)C(=O)CCO4)CC2)ccc1Cl | 53.5 | 3.37 | 16.4 | – |
| CCc1ccc(CC2CCN(CCc3ccc4c(c3)C(=O)CCO4)CC2)cc1OCCOC | 18.4 | 9.85 | – | – |
| COCCOc1cc(Br)cc(CC2CCN(CCc3ccc4c(c3)C(=O)CCO4)CC2)c1 | 14 | 5.32 | – | – |
| COCCOc1cc(Br)cc(CC2CCN(CCc3cc4c(cc3Cl)OCCO4)CC2)c1 | 64.4 | 14.1 | – | – |
| COCCOc1cc(CC2CCN(CCc3ccc4c(c3)C(=O)CCO4)CC2)ccc1Br | 0 | – | – | Active |
| COCCOc1cc(CC2CCN(CCc3cc4c(cc3Cl)OCCO4)CC2)ccc1Br | 75.6 | 5.47 | – | – |
| COCCOc1cc(CC2CCN(CCc3ccc4c(c3)C(=O)CCO4)CC2)ccc1I | – | 0.41 | – | – |
| COCCOc1cccc(CC2CCN(CCc3cc4c(cc3Cl)OCCO4)CC2)c1Br | – | 74.6 | – | – |
